Screening results (PubChem BioAssay)
SIRT5 inh = sirtuin-5 (human) deacylase inhibition. Q9NXA8. 330,000 compounds, 1.1% hits. AID 652115. Purified SirT5, succinyl-peptide AMC, trypsin-coupled fluorescence. inhibition, % at 15 µM; in the data active = inhibition above about 15%; inconclusive = no clear call, values can overlap the other calls
S100A4 inh HTS = inhibitors of human S100A4 binding to myosin IIA peptide; P26447; S100A4/TAMRA-MyoIIA peptide fluorescence polarization; inhibition, % at 10.7 µM; 360,000 compounds, 0.14% hits; AID 652163;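 active = mean inhibition of at least 70% across replicates, with every replicate also reaching that level; inconclusive = mean inhibition reaches 70% but some replicates fall short; inactive = mean inhibition below 70%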
Target sequence (P26447 whole entry, looked up): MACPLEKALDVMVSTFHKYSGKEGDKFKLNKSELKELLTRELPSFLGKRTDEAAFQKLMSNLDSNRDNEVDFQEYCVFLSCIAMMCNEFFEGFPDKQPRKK
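Material: S100A4 monomer protein | Medium: HEPES pH 7.2 with CaCl2, KCl, NaCl, DTT, Triton | Reagent: Labelled myosin peptide probe, 5 nM | Doses: One dose per compound | Times: 5 min incubation before reading | Benchmarks: Neutral control DMSO, positive control TFP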
Ecoli rRNA inh = inhibits bacterial ribosomal RNA function over humanized ribosomes. GFP signal change (wild-type ribosome), % (no concentration beside the values). 350,000 compounds, 1.6% hits. E. coli WT GFP vs humanized-ribosome RFP mutants, fluorescence, 24 h; hits give low values; DMSO median 0, no signal -100;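 active = significant combined selectivity score with lowered wild-type GFP, culture density cut under 30%, mutant RFP and density less affected; inactive = any of these conditions unmet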
E-selectin induc = E-selectin induction on HUVECs | HUVEC E-selectin immunofluorescence imaging; normalized: neutral wells 0, TNF-alpha wells 100 | activation, % at 7.58 µM | 260,000 compounds, 0.37% hits | AID 686992;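 active = mean E-selectin-positive cell signal at least 10% of the positive control, reached in at least 60% of replicates, without over 20% cell loss; inconclusive = no rule given, readout overlaps actives, possibly toxicity-flagged; inactive = the rest, including those meeting only one limit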
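Read-out basis: % PE-positive cells; Test system: HUVEC primary endothelial cells; Technique: immunofluorescence imaging; Dosing: single-point compound dose.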
MLL AF4-AF9 inh = MLL-AF4/AF9 protein interaction inhibition. P42568. 350,000 compounds, 0.47% hits. inhibition, % at 10 µM. AID 651704. AlphaScreen, biotin-AF4 peptide binding to FLAG-AF9;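 active = every replicate reaching a set inhibition limit, whatever the replicate mean, cut at about 25% in these data; inconclusive = mean inhibition reaches that limit but some replicates miss it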;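 also: 0% = plate neutral control median and 100% = total signal loss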
Target sequence (P42568 whole entry, looked up): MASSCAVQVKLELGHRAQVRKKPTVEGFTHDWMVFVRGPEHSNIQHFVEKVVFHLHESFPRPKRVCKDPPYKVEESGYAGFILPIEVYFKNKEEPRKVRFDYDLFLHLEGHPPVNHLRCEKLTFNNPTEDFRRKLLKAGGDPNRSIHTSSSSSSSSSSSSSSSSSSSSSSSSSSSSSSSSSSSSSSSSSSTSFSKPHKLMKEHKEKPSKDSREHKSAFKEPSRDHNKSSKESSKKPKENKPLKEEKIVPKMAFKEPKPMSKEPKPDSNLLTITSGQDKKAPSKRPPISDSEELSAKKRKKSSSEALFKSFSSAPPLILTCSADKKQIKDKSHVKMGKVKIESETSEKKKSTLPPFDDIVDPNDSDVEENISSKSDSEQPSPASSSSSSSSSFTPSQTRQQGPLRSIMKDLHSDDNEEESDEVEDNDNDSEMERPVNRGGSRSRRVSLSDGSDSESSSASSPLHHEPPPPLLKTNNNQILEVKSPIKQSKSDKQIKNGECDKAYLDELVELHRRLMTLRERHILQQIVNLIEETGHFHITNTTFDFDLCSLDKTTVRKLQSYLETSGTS
ERAP1 HTS inh = ERAP1 (human) enzyme inhibition | Q9NZ08 | recombinant ERAP1, Leu-AMC fluorescence, 60 min | inhibition, % at 10.7 µM | 340,000 compounds, 0.15% hits;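 active = mean replicate inhibition of at least 30%, or all replicates individually reaching that 30% level; inactive = mean below 30% and not every replicate reaching it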;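 also: 0% = neutral control wells and 100% = L-leucinethiol positive control wells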
An asterisk follows results filed as active; ? = inconclusive; nt = no result shown; ! = not confirmed by another sample. An excerpt weighted towards active compounds, which were near 3.4% of everything screened.

SMILES	SIRT5 inh	S100A4 inh HTS	Ecoli rRNA inh	E-selectin induc	MLL AF4-AF9 inh	ERAP1 HTS inh
O=C(CN1CCN(c2ccccc2)CC1)Nc1ccc2c(c1)OCCO2	-0.5	4.7	-3.1	0.0	-7.0	-1.8
CCSC(=S)c1c(C)[nH]n(-c2ccccc2)c1=O	0.5	-1.5	-43.2*	nt	2.6	-6.6
COc1ccc(S(=O)(=O)N[C@@H]2CC[C@H](CC(=O)NCc3ccccc3F)O[C@H]2CO)cc1	-1.6	2.0	1.3	-0.3	0.0	-0.6
O=C(Nc1cc(F)ccc1F)N1CCN(c2ccnc3cc(Cl)ccc23)CC1	-0.2	-4.0	-27.6*	-0.1	-5.1	-2.1
COC(=O)[C@]1(Cc2ccccc2)N=C(c2ccc(OCCCO)cc2)O[C@@H]1c1ccccc1CN=[N+]=[N-]	0.7	-4.8	nt	nt	11.6	-1.6
CNC(=S)NNC(=O)CSCc1c(Cl)cccc1Cl	-3.8	-2.0	-20.7*	0.3	-0.4	1.4
C[C@@H]1CN([C@H](C)CO)C(=O)c2cc(C#CC3CCCCC3)cnc2O[C@H]1CN(C)S(C)(=O)=O	6.5	11.1	-0.3	0.1	-14.3	-3.3
CCC(=O)N1CC(=O)N2[C@H](C1)[C@@H](c1ccc(-c3cccnc3)cc1)[C@@H]2CO	-0.9	3.2	1.2	0.1	-7.7	0.7
C[C@@H]1CCCCO[C@@H](CN(C)Cc2ccc3c(c2)OCO3)[C@@H](C)CN([C@H](C)CO)C(=O)c2cc(NS(=O)(=O)c3cn(C)cn3)ccc2O1	nt	nt	0.7	0.0	nt	nt
CCNC(=O)C[C@@H]1CC[C@H]2[C@@H](COC[C@H](O)CN2Cc2ccncc2)O1	-1.2	-2.2	-0.6	0.0	-3.2	-0.1
O=C(O)CC(CC(=O)Nc1ccc(N2CCOCC2)cc1)c1ccccc1 (centres undefined)	-0.2	1.9	4.4	nt	-0.2	-0.5
OC(Cc1ccccc1Br)c1ncc(-c2ccc(Cl)cc2)[nH]1 (centres undefined)	0.9	-3.1	-60.6	159.4*	1.4	6.2
C[C@H]1CN([C@@H](C)CO)S(=O)(=O)c2ccc(/C=C/c3ccccc3)cc2O[C@H]1CN(C)C(=O)Nc1cc(F)ccc1F	22.3*	-12.4	-0.9	1.0	5.3	1.2
CN(C)CCCN(Cc1ccccc1)C(=S)Nc1ccc(F)c(Cl)c1	4.5	-7.6	-45.8*	1.6	-3.6	0.3
COc1cccc(C(=O)Oc2ccc(/C=N/Nc3ccc(C(=O)O)cc3)cc2OC)c1	8.4	1.2	-33.0	nt	9.8	-0.5
CCCNC(=O)C[C@@H]1CC[C@H]2[C@@H](COc3ccc(NC(=O)c4cccc(Cl)c4)cc3C(=O)N2C)O1	-3.8	-2.0	3.6	0.2	0.1	3.5
CC1=C(C#N)C(=O)NC(=O)/C1=C\c1ccc(-c2cc(C)c(C)cc2[N+](=O)[O-])o1	17.0*	-7.8	-34.0*	nt	6.6	1.3
C=CCNC(=S)N1CCN(c2ccc([N+](=O)[O-])cc2)CC1	0.5	0.0	2.1	-1.0	1.1	2.9
COc1cc(/C=C2/C(=O)NN(c3ccc(F)cc3)C2=O)cc(Cl)c1O	-2.6	-14.8	4.6	0.1	-5.0	1.7
O=S(=O)(c1ccccc1)N1CCCCN2[C@H](C1)[C@@H](c1ccc(-c3cncnc3)cc1)[C@@H]2CO	6.9	4.5	-2.0	0.1	-5.3	-0.3
O=C(NN=Cc1c(O)ccc2ccccc12)C1CC1	7.0	-1.6	-16.8*	-0.3	1.5	4.2
Cc1cccc(-n2c(-c3csc(C)c3C)n[nH]c2=S)c1	-5.0	3.2	-10.2	-0.2	2.6	-10.5
COc1ccc2sc(C)[n+](C)c2c1	-6.4	-4.9	19.6	-1.0	-6.2	11.2
CC(=O)OC(C=C(C)C)C/C(C)=C/COc1c2ccoc2cc2oc(=O)ccc12 (centres undefined)	4.3	7.4	-21.4*	nt	-1.3	-3.0
CCOc1ccc(C(=O)NNC(=O)c2cc(C)oc2C)cc1	-2.3	-1.3	4.6	0.0	-0.9	1.7
SMILES	SIRT5 inh	S100A4 inh HTS	Ecoli rRNA inh	E-selectin induc	MLL AF4-AF9 inh	ERAP1 HTS inh
O=C(NCC[C@H]1CC[C@@H](NC(=O)c2cnccn2)[C@@H](CO)O1)c1ccc2c(c1)OCO2	-2.8	-0.8	0.2	-0.4	-0.2	1.0
N#Cc1c(N)nc(SCc2ccccc2)c(C#N)c1-c1ccco1	3.1	-3.1	-43.0*	nt	1.1	0.1
O=C(NCCOC(=O)Nc1cccc2ccccc12)OCc1ccccc1	-1.6	3.3	-33.5*	2.7	-6.8	-0.2
O=c1[nH]nc(-c2ccc(F)cc2)cc1Cc1cccs1	-0.1	-7.0	-20.4*	nt	nt	1.0
S=c1[nH]nc(COc2ccccc2)n1/N=C/c1ccccc1Cl	-2.7	4.3	-24.2*	0.9	0.9	-1.4
COc1ccc(S(=O)(=O)N(C)C[C@@H]2Oc3ccc(NC(=O)Cn4cnnn4)cc3C(=O)N([C@H](C)CO)C[C@H]2C)cc1	7.4	26.8	0.2	0.0	-1.5	-3.5
C[C@H](CO)N1C[C@H](C)[C@H](CN(C)C(=O)Cc2ccccn2)Oc2ncc(C#CC3CC3)cc2C1=O	-3.6	37.9	4.8	1.5	-3.2	-0.5
O=C(C[C@@H]1CC[C@H]2[C@@H](COC[C@@H](O)CN2C(=O)Nc2ccc(Cl)c(Cl)c2)O1)NCc1ccc(Cl)c(Cl)c1	15.5*	2.2	-58.4	-0.1	1.7	-1.1
C[C@H](CO)N1C[C@H](C)[C@@H](CN(C)Cc2ccncc2)Oc2ccc(NC(=O)CCC(F)(F)F)cc2CC1=O	-0.9	7.8	-0.2	-5.3	0.2	-0.9
C[C@@H]1CCCCO[C@@H](CN(C)C(=O)CCCN(C)C)[C@H](C)CN([C@H](C)CO)C(=O)c2cc(NC(=O)Nc3ccccc3)ccc2O1	-8.0	4.9	0.2	-0.1	11.9	1.4
CCCc1cc(=O)[nH]c(SCC(=O)Nc2sc3c(c2C#N)CCC(C)C3)n1 (centres undefined)	-3.4	-8.8	-54.0	-1.9	-3.6	13.9
COc1ccc(CC(=O)Nc2cccc(-c3ccc4nnc(C)n4n3)c2)cc1	-6.2	-12.3	-25.2	-0.4	1.6	-2.9
O=C(CSc1ncnc2c1nnn2Cc1ccc(F)cc1)NCC1CCCO1 (centres undefined)	-4.0	73.7*	1.9	-0.5	-1.3	1.7
CCOc1ccccc1N1CCN(C(=O)CSc2ccc3c(c2)OCCO3)CC1	-2.6	-1.7	-1.1	78.7*	0.6	0.4
C/C(=N\N=C(/N)SC1CC(=O)N(c2ccc(Cl)c(Cl)c2)C1=O)c1cccs1 (centres undefined)	-4.8	-7.1	-38.7*	nt	-4.5	-1.3
Cc1noc(C)c1S(=O)(=O)Nc1ccccc1Oc1ccccc1	0.7	-3.9	-21.6*	nt	1.4	0.2
CC(C)NC(=O)N(C)C[C@H]1Oc2c(NC(=O)c3ccc(-c4nccs4)cc3)cccc2C(=O)N([C@@H](C)CO)C[C@H]1C	4.4	48.5	-8.8	64.6*!	-11.0	-1.0
